Laboratory results taken from ChEMBL document CHEMBL1122644, “Ring-substituted 1,2-dialkylated 1,2-bis(hydroxyphenyl)ethanes. 2. Synthesis and estrogen receptor binding affinity of 4,4'-, 5,5'-, and 6,6'-disubstituted metahexestrols” (J Med Chem, 1984).
Blank lines part the entries; values can stand above or below the compound they belong to.

How the values were obtained:
[1] = target: Estrogen receptor (Bos taurus) (UniProt Q9XSB5+P49884); test: Relative binding affinity for calf uterine estrogen receptor is the ratio of molar concentrations of 17-beta-estradiol and compound required to decrease amount of bound [3H]-E2 by 50% X 100.; format: protein assay
Summary of the method: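 Calf uterine cytosol incubated with [3H]estradiol and competitor at 4 °C for 16 h. Free ligand removed with dextran-coated charcoal, then centrifuged and a supernatant aliquot counted. Six competitor concentrations chosen to span 50% competition on a semilog plot. Molar concentrations of unlabeled estradiol and test compound giving 50% reduction in binding were read from the plot.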

[2] = target: T1, Estrogen receptor (Mus musculus) (UniProt O08537+P19785); test: Anti-estrogenic activity in mouse uterotrophic assay at 100 ug; format: functional; design: unit not given here
Summary of the method: (§1)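 Immature female NMRI mice, 20 days old (14.5 ± 1.2 g), randomized into groups of 10. Test compound in olive oil (0.1 mL) given subcutaneously daily for 3 days alongside estrone stimulation. Uteri removed 24 h after last injection, fixed in Bouin's solution, washed, dried and weighed. Readout is inhibition of estrone-stimulated uterine growth.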

[3] = target: T1, Estrogen receptor (Mus musculus); test: Estrogenic activity in mouse uterotrophic assay at 100 ug; format: functional; design: unit not given here
Summary of the method: (§2)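 Uterotrophic test in 20-day-old immature female NMRI mice (14.5 ± 1.2 g), 10 per group. Daily s.c. injections of compound in 0.1 mL olive oil for 3 days. Uteri excised 24 h after final dose, Bouin-fixed, washed, dried and weighed to measure stimulation of uterine growth.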

[4] = target: T1, Estrogen receptor (Mus musculus); test: Estrogenic activity in mouse uterotrophic assay at 10 ug; format: functional; design: unit not given here; summary of the method: as §2
[5] = target: T1, Estrogen receptor (Mus musculus); test: Anti-estrogenic activity in mouse uterotrophic assay at 1 ug; format: functional; design: unit not given here; summary of the method: as §1
[6] = target: T1, Estrogen receptor (Mus musculus); test: Anti-estrogenic activity as inhibition of estrone-stimulated uterine growth in mice at 1 mg/kg; format: functional, organism-based; design: dose 1 mg/kg; summary of the method: as §1
[7] = target: T1, Estrogen receptor (Mus musculus); test: Estrogenic activity in mouse uterotrophic assay at 1000 ug; format: functional; design: unit not given here; summary of the method: as §2
[8] = target: T1, Estrogen receptor (Mus musculus); test: Anti-estrogenic activity in mouse uterotrophic assay at 10 ug; format: functional; design: unit not given here; summary of the method: as §1
[9] = target: T1, Estrogen receptor (Mus musculus); test: Anti-estrogenic activity in mouse uterotrophic assay at 0 ug; format: functional; design: unit not given here; summary of the method: as §1
[10] = target: T1, Estrogen receptor (Mus musculus); test: Estrogenic activity in mouse uterotrophic assay at 0 ug; format: functional; design: unit not given here; summary of the method: as §2
[11] = target: T1, Estrogen receptor (Mus musculus); test: Estrogenic activity in mouse uterotrophic assay at 1 ug; format: functional; summary of the method: as §2
[12] = target: T1, Estrogen receptor (Mus musculus); test: Estrogenic activity in mouse uterotrophic assay at 0.1 ug; format: functional; summary of the method: as §2
[13] = target: T1, Estrogen receptor (Mus musculus); test: Estrogenic activity in mouse uterotrophic assay at 80 ug; format: functional; summary of the method: as §2
[14] = target: T1, Estrogen receptor (Mus musculus); test: Estrogenic activity in mouse uterotrophic assay at 16 ug; format: functional; summary of the method: as §2
[15] = target: T1, Estrogen receptor (Mus musculus); test: Anti-estrogenic activity as inhibition of estrone-stimulated uterine growth in mice at 250 mg/kg; format: functional, organism-based; design: dose 250 mg/kg; summary of the method: as §1
[16] = target: T1, Estrogen receptor (Mus musculus); test: Estrogenic activity in mouse uterotrophic assay at 800 ug; format: functional; summary of the method: as §2
[17] = target: T1, Estrogen receptor (Mus musculus); test: Estrogenic activity in mouse uterotrophic assay at 240 ug; format: functional; summary of the method: as §2
[18] = target: T1, Estrogen receptor (Mus musculus); test: Anti-estrogenic activity in mouse uterotrophic assay at 25 ug; format: functional; summary of the method: as §1
[19] = target: T1, Estrogen receptor (Mus musculus); test: Estrogenic activity in mouse uterotrophic assay at 8 ug; format: functional; summary of the method: as §2
[20] = target: T1, Estrogen receptor (Mus musculus); test: Anti-estrogenic activity in mouse uterotrophic assay at 50 ug; format: functional; summary of the method: as §1
[21] = target: T1, Estrogen receptor (Mus musculus); test: Estrogenic activity in mouse uterotrophic assay at 2 ug; format: functional; summary of the method: as §2
[22] = target: T1, Estrogen receptor (Mus musculus); test: Anti-estrogenic activity as inhibition of estrone-stimulated uterine growth in mice at 5 mg/kg; format: functional, organism-based; design: dose 5 mg/kg; summary of the method: as §1
[23] = target: T1, Estrogen receptor (Mus musculus); test: Anti-estrogenic activity in mouse uterotrophic assay at 5 ug; format: functional; summary of the method: as §1
[24] = target: T1, Estrogen receptor (Mus musculus); test: Anti-estrogenic activity as inhibition of estrone-stimulated uterine growth in mice at 100 mg/kg; format: functional, organism-based; design: dose 100 mg/kg; summary of the method: as §1
[25] = target: T1, Estrogen receptor (Mus musculus); test: Anti-estrogenic activity in mouse uterotrophic assay at 250 ug; format: functional; summary of the method: as §1
[26] = target: T1, Estrogen receptor (Mus musculus); test: Anti-estrogenic activity as inhibition of estrone-stimulated uterine growth in mice at 25 mg/kg; format: functional, organism-based; design: dose 25 mg/kg; summary of the method: as §1
[27] = target: T1, Estrogen receptor (Mus musculus); test: Anti-estrogenic activity as inhibition of estrone-stimulated uterine growth in mice at 50 mg/kg; format: functional, organism-based; design: dose 50 mg/kg; summary of the method: as §1
[28] = target: T1, Estrogen receptor (Mus musculus); test: Estrogenic activity in mouse uterotrophic assay at 0.5 ug; format: functional; summary of the method: as §2
[29] = target: T1, Estrogen receptor (Mus musculus); test: Estrogenic activity in mouse uterotrophic assay at 5 ug; format: functional; summary of the method: as §2
[30] = target: T1, Estrogen receptor (Mus musculus); test: Estrogenic activity in mouse uterotrophic assay at 50 ug; format: functional; summary of the method: as §2
[31] = target: T1, Estrogen receptor (Mus musculus); test: Anti-estrogenic activity as inhibition of estrone-stimulated uterine growth in mice at 10 mg/kg; format: functional, organism-based; design: dose 10 mg/kg; summary of the method: as §1

T1 sequence (O08537 whole entry, looked up): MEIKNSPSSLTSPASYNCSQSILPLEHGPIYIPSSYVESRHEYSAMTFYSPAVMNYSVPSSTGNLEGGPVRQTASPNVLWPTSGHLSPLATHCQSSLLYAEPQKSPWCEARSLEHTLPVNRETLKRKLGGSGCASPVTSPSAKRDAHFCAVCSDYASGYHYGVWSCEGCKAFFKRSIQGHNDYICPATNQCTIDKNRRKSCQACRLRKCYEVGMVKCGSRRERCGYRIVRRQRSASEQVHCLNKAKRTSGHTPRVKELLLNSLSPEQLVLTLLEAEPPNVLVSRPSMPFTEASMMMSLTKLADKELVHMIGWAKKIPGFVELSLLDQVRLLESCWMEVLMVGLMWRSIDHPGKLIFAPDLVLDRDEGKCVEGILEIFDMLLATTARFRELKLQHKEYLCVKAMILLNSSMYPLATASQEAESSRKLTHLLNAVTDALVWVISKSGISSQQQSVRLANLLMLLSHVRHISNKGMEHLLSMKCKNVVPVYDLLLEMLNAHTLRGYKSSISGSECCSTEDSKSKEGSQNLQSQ
T1 sequence (P19785 whole entry, looked up): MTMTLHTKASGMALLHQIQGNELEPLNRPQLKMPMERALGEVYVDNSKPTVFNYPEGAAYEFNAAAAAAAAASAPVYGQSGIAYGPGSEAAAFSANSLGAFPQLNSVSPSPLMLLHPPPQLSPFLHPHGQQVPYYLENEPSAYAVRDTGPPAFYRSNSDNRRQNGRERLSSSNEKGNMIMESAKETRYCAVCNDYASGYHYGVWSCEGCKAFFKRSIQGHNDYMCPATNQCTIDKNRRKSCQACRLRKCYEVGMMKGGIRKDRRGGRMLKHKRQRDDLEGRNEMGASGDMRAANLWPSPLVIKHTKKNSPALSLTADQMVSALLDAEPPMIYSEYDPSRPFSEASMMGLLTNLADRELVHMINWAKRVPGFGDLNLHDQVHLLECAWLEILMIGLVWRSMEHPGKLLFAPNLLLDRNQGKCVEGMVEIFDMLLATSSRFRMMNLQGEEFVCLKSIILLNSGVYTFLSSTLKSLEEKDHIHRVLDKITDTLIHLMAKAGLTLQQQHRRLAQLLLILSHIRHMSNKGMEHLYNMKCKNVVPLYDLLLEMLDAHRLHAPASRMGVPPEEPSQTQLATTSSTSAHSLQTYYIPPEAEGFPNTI

SMILES: CCC(c1cc(O)cc(O)c1)C(CC)c1cc(O)cc(O)c1 (stereo not drawn)
RBA [1]: 0.01

SMILES: CCC(c1ccc(N)c(O)c1)C(CC)c1ccc(N)c(O)c1 (stereo not drawn)
Activity [2]: 42.3
Activity [3]: 19.5
Activity [4]: 19.9
Activity [5]: 33
inhibition [6]: 29%
Activity [7]: 36.6
RBA [1]: 0.52
Activity [8]: 41.7
Activity [9]: 14.8
Activity [10]: 13.9

SMILES: CCC(c1ccc(O)cc1O)C(CC)c1ccc(O)cc1O (stereo not drawn)
RBA [1]: 32

SMILES: CCC(c1ccc(N(C)C)c(O)c1)C(CC)c1ccc(N(C)C)c(O)c1 (stereo not drawn)
RBA [1]: < 0.01

SMILES: CCC(c1ccc(O)c(N(C)C)c1)C(CC)c1ccc(O)c(N(C)C)c1 (stereo not drawn)
RBA [1]: < 0.01

SMILES: CCC(c1cc(O)ccc1Cl)C(CC)c1cc(O)ccc1Cl (stereo not drawn)
Activity [11]: 25.1
Activity [2]: 41.5
Activity [3]: 41.6
Activity [4]: 47.8
Activity [12]: 16.7
Activity [5]: 40.6
Activity [7]: 38.5
RBA [1]: 4.2
Activity [8]: 41
Activity [9]: 13.7
Activity [10]: 13.7

SMILES: CCC(c1ccc(COC)c(O)c1)C(CC)c1ccc(COC)c(O)c1 (stereo not drawn)
RBA [1]: 0.03

SMILES: CCOCc1cc(C(CC)C(CC)c2ccc(O)c(COCC)c2)ccc1O (stereo not drawn)
RBA [1]: 0.18

SMILES: CCC(c1ccc(O)c(C)c1)C(CC)c1ccc(O)c(C)c1 (stereo not drawn)
RBA [1]: 8.1

SMILES: CCc1ccc(C(CC)C(CC)c2ccc(CC)c(O)c2)cc1O (stereo not drawn)
RBA [1]: 0.04

SMILES: CCC(c1ccc(O)c(Cl)c1)C(CC)c1ccc(O)c(Cl)c1 (stereo not drawn)
RBA [1]: 1.6

SMILES: CCC(c1ccc(Br)c(O)c1)C(CC)c1ccc(Br)c(O)c1 (stereo not drawn)
RBA [1]: 0.03

The remaining lines, values ahead:

RBA [1]: 0.02
SMILES: CCC(c1ccc([N+](=O)[O-])c(O)c1)C(CC)c1ccc([N+](=O)[O-])c(O)c1 (stereo not drawn)

RBA [1]: < 0.01
SMILES: CCC(c1ccc(O)c(C(C)=O)c1)C(CC)c1ccc(O)c(C(C)=O)c1 (stereo not drawn)

Activity [2]: 22.4
Activity [13]: 31.8
Activity [14]: 25.4
inhibition [15]: 51%
Activity [5]: 34.2
Activity [16]: 32.6
inhibition [6]: 7%
Activity [17]: 32.8
Activity [18]: 28.6
Activity [19]: 18.5
Activity [20]: 24.7
RBA [1]: 1.1
Activity [21]: 8.9
inhibition [22]: 25%
Activity [9]: 13.5
Activity [23]: 30.2
inhibition [24]: 60%
Activity [25]: 24.4
inhibition [26]: 32%
inhibition [27]: 50%
Activity [10]: 8.7
SMILES: CCC(c1ccc(F)c(O)c1)C(CC)c1ccc(F)c(O)c1 (stereo not drawn)

Activity [2]: 31
Activity [3]: 52.1
Activity [4]: 37.5
Activity [28]: 13.3
Activity [5]: 27.2
Activity [29]: 19.8
inhibition [6]: 39%
Activity [30]: 41.9
Activity [7]: 50.5
RBA [1]: 15
Activity [8]: 25.4
Activity [9]: 13.7
inhibition [24]: 22%
inhibition [31]: 47%
Activity [10]: 13.7
SMILES: CCC(c1cc(O)ccc1C)C(CC)c1cc(O)ccc1C (stereo not drawn)

RBA [1]: < 0.01
SMILES: CCC(c1ccc(CN(C)C)c(O)c1)C(CC)c1ccc(CN(C)C)c(O)c1 (stereo not drawn)

RBA [1]: 0.14
SMILES: CCC(c1ccc(O)c([N+](=O)[O-])c1)C(CC)c1ccc(O)c([N+](=O)[O-])c1 (stereo not drawn)

RBA [1]: < 0.01
SMILES: CCC(c1cc(O)ccc1O)C(CC)c1cc(O)ccc1O (stereo not drawn)

RBA [1]: 2.2
SMILES: CCC(c1ccc(O)cc1Cl)C(CC)c1ccc(O)cc1Cl (stereo not drawn)
